Laboratory results taken from ChEMBL document CHEMBL2021777 (J Med Chem, 2012).
Active and inactive are the calls of the source. The rule behind the calls is not given here.

Key:
[1] = tested on: Mus musculus; test: Antidepressant activity in BALB/cJ mouse assessed as decrease in immobility at 10 mg/kg, po administered 30 mins prior to testing measured for 6 mins by forced swim test; type: functional, organism-based; parameters: dose 10 mg/kg
In short: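 Male BALB/cJ mice, 8−10 weeks old, housed four per cage on a 12 h light−dark cycle. Drug in injectable water was given by oral gavage (10 mL/kg). After 30 min, each mouse was placed in a glass cylinder with 12 cm of ~23 °C water, and floating immobility was timed over a 6 min trial. Analysis was by ANOVA with Fisher's PLSD post hoc test.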

[2] = molecular target: Histamine H3 receptor (Homo sapiens) (UniProt Q9Y5N1); test: Displacement of [3H]alpha-methylhistamine from H3 histamine receptor at 10 uM
Histamine H3 receptor (Homo sapiens), sequence (Q9Y5N1 whole entry): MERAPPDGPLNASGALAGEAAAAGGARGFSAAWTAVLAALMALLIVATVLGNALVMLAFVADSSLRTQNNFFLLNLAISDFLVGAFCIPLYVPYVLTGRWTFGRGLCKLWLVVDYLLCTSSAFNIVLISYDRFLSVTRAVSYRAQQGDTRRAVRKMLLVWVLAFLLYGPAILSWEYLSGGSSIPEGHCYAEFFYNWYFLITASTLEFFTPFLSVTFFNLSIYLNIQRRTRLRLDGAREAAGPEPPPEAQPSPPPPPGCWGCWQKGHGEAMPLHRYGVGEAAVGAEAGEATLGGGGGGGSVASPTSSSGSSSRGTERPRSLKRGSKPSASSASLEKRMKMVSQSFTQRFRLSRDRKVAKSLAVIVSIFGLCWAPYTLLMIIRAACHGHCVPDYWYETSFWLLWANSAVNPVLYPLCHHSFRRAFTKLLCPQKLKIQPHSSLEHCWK

[3] = molecular target: Histamine H4 receptor (Homo sapiens) (UniProt Q9H3N8); test: Displacement of [3H]Histamine from H4 histamine receptor at 10 uM
Histamine H4 receptor (Homo sapiens), sequence (Q9H3N8 whole entry): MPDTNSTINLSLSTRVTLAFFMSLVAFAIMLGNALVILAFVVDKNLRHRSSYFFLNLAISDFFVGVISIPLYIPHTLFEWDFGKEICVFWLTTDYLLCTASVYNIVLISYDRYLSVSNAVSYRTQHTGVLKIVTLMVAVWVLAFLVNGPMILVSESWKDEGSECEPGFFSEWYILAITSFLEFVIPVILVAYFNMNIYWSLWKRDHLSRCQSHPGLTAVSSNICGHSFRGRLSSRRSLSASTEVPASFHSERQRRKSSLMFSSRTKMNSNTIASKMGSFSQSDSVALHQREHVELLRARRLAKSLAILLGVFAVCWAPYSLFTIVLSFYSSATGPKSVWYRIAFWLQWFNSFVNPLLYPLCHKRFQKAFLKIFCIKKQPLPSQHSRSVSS

[4] = molecular target: Muscarinic acetylcholine receptor M1 (Homo sapiens) (UniProt P11229); test: Displacement of [3H]QNB from M1 receptor at 10 uM
Muscarinic acetylcholine receptor M1 (Homo sapiens), sequence (P11229 whole entry): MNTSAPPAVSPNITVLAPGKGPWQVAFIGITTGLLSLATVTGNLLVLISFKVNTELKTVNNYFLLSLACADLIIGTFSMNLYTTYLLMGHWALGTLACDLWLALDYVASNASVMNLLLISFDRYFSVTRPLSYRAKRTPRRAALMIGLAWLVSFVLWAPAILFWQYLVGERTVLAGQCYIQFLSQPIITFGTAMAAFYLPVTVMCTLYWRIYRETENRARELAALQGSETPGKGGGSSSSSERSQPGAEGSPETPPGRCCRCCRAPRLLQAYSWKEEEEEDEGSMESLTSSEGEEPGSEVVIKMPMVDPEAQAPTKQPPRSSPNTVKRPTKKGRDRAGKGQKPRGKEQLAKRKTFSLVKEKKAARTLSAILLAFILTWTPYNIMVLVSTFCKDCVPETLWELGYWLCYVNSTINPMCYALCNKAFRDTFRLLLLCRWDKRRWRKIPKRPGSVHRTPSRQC

[5] = molecular target: Cytochrome P450 1A2 (Homo sapiens, UniProt P05177); test: Inhibition of CYP1A2 up to 10 uM; type: ADME
Cytochrome P450 1A2, sequence (P05177 whole entry, canonical isoform): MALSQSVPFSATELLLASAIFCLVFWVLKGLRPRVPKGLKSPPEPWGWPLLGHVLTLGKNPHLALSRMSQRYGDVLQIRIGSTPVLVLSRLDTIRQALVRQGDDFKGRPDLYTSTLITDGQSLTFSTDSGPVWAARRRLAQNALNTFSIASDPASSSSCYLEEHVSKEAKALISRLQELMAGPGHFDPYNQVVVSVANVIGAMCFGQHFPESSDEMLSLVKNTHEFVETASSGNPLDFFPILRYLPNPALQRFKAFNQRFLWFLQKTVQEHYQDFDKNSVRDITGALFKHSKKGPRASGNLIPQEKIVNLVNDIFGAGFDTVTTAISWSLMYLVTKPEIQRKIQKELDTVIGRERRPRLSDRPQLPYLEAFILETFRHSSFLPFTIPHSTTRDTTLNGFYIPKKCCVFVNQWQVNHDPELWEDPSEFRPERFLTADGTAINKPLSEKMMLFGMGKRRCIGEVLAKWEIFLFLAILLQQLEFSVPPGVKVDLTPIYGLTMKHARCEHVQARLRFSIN
In short: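 Percent inhibition of CYP isoforms (CYP1A, CYP2C9, CYP2C19, CYP2D6, CYP3A; CYP1A2 reported) with test compound at concentrations up to 10 μM.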

[6] = tested on: Plasma; test: Plasma protein binding in human at 10 uM; type: ADME, cell-free
In short: (§1)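 Binding measured at 10 μM in human plasma and CD-1 mouse plasma; reported as mean percent bound.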

[7] = tested on: Plasma; test: Plasma protein binding in CD1 mouse at 10 uM; type: ADME, cell-free; in short: as §1
[8] = Displacement of [3H]Baclofen from GABA-B at 10 uM
[9] = Displacement of radioligand from oxytocin receptor; conditions: concentration not given here
[10] = tested on: Brain; test: Half life in CD1 mouse brain at 5 mg/kg, po; type: ADME, organism-based; parameters: dose 5 mg/kg, route oral; conditions: in vivo
In short: (§2)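 Male CD-1 mice given a single oral gavage dose of 5 mg/kg; plasma and brain concentrations measured over time to derive half-lives, Cmax and Tmax.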

[11] = tested on: Plasma; test: Half life in CD1 mouse plasma at 5 mg/kg, po; type: ADME, organism-based; parameters: dose 5 mg/kg, route oral; conditions: in vivo; in short: as §2
[12] = Cmax in CD1 mouse brain at 5 mg/kg, po at 30 mins; type: ADME, organism-based; parameters: dose 5 mg/kg, route oral
In short: (§3)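 Male CD-1 mice received a single oral gavage dose of 5 mg/kg. Drug levels were measured in brain and plasma over time; Cmax and Tmax were taken from the concentration−time profiles.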

[13] = tested on: Plasma; test: Cmax in CD1 mouse plasma at 5 mg/kg, po at 10 mins; type: ADME, organism-based; parameters: dose 5 mg/kg, route oral; conditions: in vivo; in short: as §3
[14] = tested on: Plasma; test: Tmax in CD1 mouse plasma at 5 mg/kg, po; type: ADME, organism-based; parameters: dose 5 mg/kg, route oral; conditions: in vivo; in short: as §2
[15] = tested on: Nucleic Acid; test: Ratio of drug level in brain to plasma in CD1 mouse at 5 mg/kg, po; type: ADME, organism-based; parameters: dose 5 mg/kg, route oral
In short: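 Male CD-1 mice, single 5 mg/kg oral gavage dose; brain-to-plasma ratio calculated as Cmax-brain/Cmax-plasma.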

Compound	Activity [1]	inhibition [2] [%]	inhibition [3] [%]	inhibition [4] [%]	inhibition (INH) [5] [%]	PPB [6] [%]	PPB [7] [%]	inhibition [8] [%]	inhibition [9] [%]	t1/2 [10] [h]	t1/2 [11] [h]	Cmax [12] [ng/mL]	Cmax [13] [ng/mL]	Tmax [14] [h]	BPR [15]
CNC(=O)OCC[C@H]1C[C@@H]1c1cncc(OC[C@@H]2CCN2)c1	Active	5.7	-8	12.9	80	8.4	23.8								
OCC[C@H]1C[C@@H]1c1cncc(OC[C@@H]2CCN2)c1								8.9	9.4						
COCC[C@H]1C[C@@H]1c1cncc(OC[C@@H]2CCN2)c1					70			3.2	-1.4	2.5	2.4	133	359	0.167	0.37
